Measurements reported in ChEMBL document CHEMBL3272318, “Antimalarials. 8. Synthesis of amino ethers as candidate antimalarials” (J Med Chem, 1976).
Calls of active or inactive are those of the source. No cut-off for these calls is given here.

What was measured:
Plasmodium berghei = test: Antimalarial activity against blood schizont stage of Plasmodium berghei infected in mouse at 640 mg/kg; type: functional, organism-based; parameters: dose 640 mg/kg
Plasmodium gallinaceum = test: Antimalarial activity against sporozoite stage of Plasmodium gallinaceum infected in chick at 480 mg/kg; type: functional, organism-based; parameters: dose 480 mg/kg
In short: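 Prophylactic screen run at the Rane Laboratory (University of Miami) in chicks infected with Plasmodium gallinaceum. Compounds were tested at doses up to 480 mg/kg.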

Mus musculus = species: Mus musculus; test: Toxicity in mouse infected with blood schizont stage of Plasmodium berghei; type: organism-based; details: in vivo

| SMILES | Activity (Plasmodium berghei) | Activity (Plasmodium gallinaceum) | Activity (Mus musculus) |
| --- | --- | --- | --- |
| CC1(C2CCN(C(=O)O)CC2)OC1c1ccc(Cl)cc1 (stereo unspecified) | inactive | inactive | Toxic |
| CCOC(C)(Cc1ccc(Cl)cc1)C1CCNCC1.Cl (stereo unspecified) | inactive | inactive | Toxic |
| COC(c1ccc(Cl)cc1)C(C)C1CCNCC1.Cl (stereo unspecified) | inactive | inactive | Toxic |
| CCC(CC1CCNCC1)(OC)c1ccc(Cl)cc1 (stereo unspecified) | inactive | inactive | Toxic |
| CC(C)(Br)C(=O)c1ccc(Cl)cc1 | inactive | inactive | Toxic |
| COC(CC1CCNCC1)c1ccc(Cl)cc1.Cl (stereo unspecified) | inactive | inactive | Toxic |
| CCC(CC1CCCNC1)(OC)c1ccc(Cl)cc1 (stereo unspecified) | inactive | inactive | Toxic |
| CCOC(c1ccc(Cl)cc1)C(C)C1CCNCC1.O=C(O)CCC(=O)O (stereo unspecified) | inactive | inactive | Toxic |
| CCOC(C)(CC1CCNCC1)c1ccc(Cl)cc1 (stereo unspecified) | inactive | inactive | Toxic |
| CCC(Cc1ccc(Cl)cc1)(OC)C1CCCNC1.O=C(O)CCC(=O)O (stereo unspecified) | inactive | inactive | Toxic |
| CN1CCC(C2(C)OC2c2ccc(Cl)cc2)CC1.Cc1ccc(S(=O)(=O)O)cc1 (stereo unspecified) | inactive | inactive | Toxic |
| CC(C)(Br)C(=O)c1ccc(-c2ccc(Cl)cc2)cc1 | inactive | inactive | Toxic |
